Results on 13 molecules are retold here after ChEMBL document CHEMBL1142230, “Small-molecule activators of RNase L with broad-spectrum antiviral activity” (Proc Natl Acad Sci U S A, 2007).

Molecules are shown by their SMILES. Activity calls are given as the source filed them. The rule behind the calls is not given here. A value given as a limit tells only on which side of the number the result lay.

Data set [1] deals with T1, 2-5A-dependent ribonuclease (Homo sapiens, UniProt Q05823).
T1 sequence (Q05823 whole entry): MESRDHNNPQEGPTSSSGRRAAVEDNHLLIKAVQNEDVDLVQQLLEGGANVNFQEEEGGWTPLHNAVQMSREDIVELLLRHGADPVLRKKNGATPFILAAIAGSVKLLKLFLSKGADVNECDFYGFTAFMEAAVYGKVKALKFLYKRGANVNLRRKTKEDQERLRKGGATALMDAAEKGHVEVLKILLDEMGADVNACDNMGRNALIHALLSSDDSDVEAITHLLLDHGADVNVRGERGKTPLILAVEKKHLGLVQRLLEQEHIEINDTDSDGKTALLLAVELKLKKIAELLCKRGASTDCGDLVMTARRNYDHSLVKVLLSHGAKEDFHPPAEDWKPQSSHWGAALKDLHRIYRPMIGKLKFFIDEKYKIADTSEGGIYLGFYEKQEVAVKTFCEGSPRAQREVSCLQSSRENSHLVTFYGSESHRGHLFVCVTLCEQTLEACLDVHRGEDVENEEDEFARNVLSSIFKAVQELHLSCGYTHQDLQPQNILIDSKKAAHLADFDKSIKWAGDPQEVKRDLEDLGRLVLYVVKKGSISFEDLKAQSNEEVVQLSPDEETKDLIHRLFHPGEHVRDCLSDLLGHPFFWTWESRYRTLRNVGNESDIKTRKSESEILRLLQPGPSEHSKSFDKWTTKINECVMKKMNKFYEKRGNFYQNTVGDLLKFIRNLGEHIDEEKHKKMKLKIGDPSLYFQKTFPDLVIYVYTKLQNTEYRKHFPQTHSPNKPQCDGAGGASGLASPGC
The data set can be described thus: Activation of human recombinant Rnase L assessed as cleavage of FRET RNA probe. The procedure, abridged: (§1)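 Baculovirus-expressed, FPLC-purified recombinant human RNase L (25 nM) with 100 nM 36-nt 6-FAM/BHQ-1 FRET RNA probe (Km 75 nM) in cleavage buffer: 25 mM Tris·HCl pH 7.4, 100 mM KCl, 10 mM MgCl2, 50 μM ATP, 7 mM 2-mercaptoethanol. 22°C up to 2 h; fluorescence ex 485/em 535 nm. Compounds delivered from DMSO stocks; rescreened without RNase L to remove false positives.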

Data set [2] deals with Encephalomyocarditis virus. Put plainly: Antiviral activity against encephalomyocarditis virus in wild type mouse fibroblasts assessed as reduction in viral growth. It is filed as functional. In short, it runs like this: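 SV40 T antigen-transformed wild-type mouse embryonic fibroblasts were grown in RPMI 1640 with 10% FBS and seeded at 2.5 × 10⁵ cells/well. After 1 h, cells were infected with EMCV strain K (MOI 0.5) in serum-free medium for 1 h, washed with PBS, then fed complete medium containing varied compound amounts. At 12 h, titres were measured by plaque assay on L929 cells, in triplicate.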

The test system of data set [3] is Human respirovirus 3. The data set can be described thus: Antiviral activity against human parainfluenza virus3 in HeLaS cells expressing wild type RNaseL after 24 hrs by GFP reporter assay. The format is functional. In short, it runs like this: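 HeLa S cells, with endogenous wild-type RNase L, were infected with HPIV3/GFP at MOI 1.0. After 90 min, medium was removed and cells were washed twice with PBS. Cells were then incubated in complete medium without compound or with 10, 50 or 100 μM compound. GFP fluorescence was imaged by fluorescence microscopy at 24 h post-infection.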
On the technique in general: In a reporter assay the amount or activity of a reporter protein is the signal.

Data set [4] is described as follows: Cytotoxicity against mouse fibroblast assessed as reduction of cell viability upto 50 uM. The format is cell-based. In short, it runs like this: (§2)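 SV40-transformed mouse embryonic fibroblasts or HeLa S cells (10^4/well) treated with compound up to 50 μM for 24 h. MTS reagent added for 3 h at 37°C; absorbance read at 490 nm. Triplicate, with SDs.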
In data set [5] the target is T2, 2-5A-dependent ribonuclease (Homo sapiens) (UniProt Q05823).
T2 sequence (whole entry): T1 sequence (Q05823 whole entry)
Put plainly: Activation of human recombinant RNaseL at 40 uM assessed as cleavage of FRET RNA probe. The procedure, abridged:
as §1

The test system of another data set is HeLaS. The data set can be described thus: Cytotoxicity against of human HeLaS cells assessed as reduction of cell viability upto 50 uM. It is filed as functional, cell-based. The procedure, abridged:
as §2

For data set [6], the target named is T1, 2-5A-dependent ribonuclease. The data set can be described thus: Displacement of 5'-phosphorylated, 2',5'-oligoadenylate from human recombinant RNase L assessed as decrease in resonance by surface plasma resonance. The procedure, abridged:
(§3)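 Biotinylated 2-5A immobilized on streptavidin biosensor chips; 10 nM RNase L with varying activator concentrations passed over the chip. Response units recorded over time, and maximum response at equilibrium (Rmax) fitted against concentration by global fit.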

Data set [7] addresses T2, 2-5A-dependent ribonuclease (Homo sapiens). The data set can be described thus: Induction of dimerization of human RNaseL at 3 to 12 uM assessed by Western blotting. The procedure, abridged: (§4)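 RNase L incubated with 2-5A or activator, with or without the cross-linker dimethyl suberimidate. Oligomeric state (monomer vs dimer) read by SDS/PAGE and Western blot probed with anti-RNase L monoclonal antibody.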

The target is the same in data set [8]. Put plainly: Activation of human recombinant RNase L assessed as cleavage of p32-labelled RNA molecule at 25 uM after 30 mins.
For the next data set, the system named is Respirovirus muris. Put plainly: Antiviral activity against sendai virus in HeLaS cell assessed as suppression of infection. It is filed as functional, organism-based. The procedure, abridged: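 HeLa S cells infected with Sendai virus (Cantell), 20 HA units/ml, in serum-free medium for 90 min. Cells washed and given complete medium with compound doses. Supernatant collected at 24 h; viral genomic RNA quantified by real-time RT-PCR; triplicate.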

Data set [9] deals with Human respirovirus 3. Put plainly: Antiviral activity against human parainfluenza virus3 in HeLaM cells expressing wild type RNaseL by plaque assay.
For another data set, the system named is XMRV. The data set can be described thus: Antiviral activity against human retrovirus XMRV in human DU145 cells assessed as suppression of infection. The note with it: Xenotropic MuLV-related virus; DU-145. The format is functional, cell-based. The procedure, abridged: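 DU145 cells infected with XMRV for 3 h in FBS-free RPMI 1640 containing 8 μg/ml polybrene, then washed. Treated in triplicate with compound in fresh complete RPMI for 2 d. Reverse transcriptase activity measured in supernatants.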

Data set [10] deals with Human respirovirus 3. The data set can be described thus: Antiviral activity against human parainfluenza virus3 in HeLaM cells expressing RNaseL R667A mutant […]. The format is functional. The procedure, abridged: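 HeLa M cells expressing R667A RNase L cDNA were grown in DMEM with 10% FBS. They were infected with HPIV3/GFP (MOI 1.0) in serum-free medium for 90 min, washed with PBS, then given complete medium with varied compound amounts. At 24 h, virus was harvested by two freeze–thaw cycles and titred by plaque assay on CV1 cells, in triplicate.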

Data set [11] addresses T2, 2-5A-dependent ribonuclease (Homo sapiens). The data set can be described thus: Induction of dimerization of human RNaseL at 0.06 to 0.25 uM assessed by Western blotting. In short, it runs like this: as §4
Background: A western blot detects proteins with antibodies after separation by electrophoresis.

The target is the same in data set [12]. Put plainly: Activation of human recombinant RNase L assessed as cleavage of FRET RNA probe at 15 mins. In short, it runs like this:
as §1

For data set [13], the target named is T1, 2-5A-dependent ribonuclease. Put plainly: Binding affinity to human recombinant RNase L. The procedure, abridged:
as §3

Turning to `COc1ccc(Cl)cc1NC(=O)c1cc2c(C)nn(-c3ccccc3)c2s1`, the EC50 in data set [1] was found to be 48 µM.
Turning to `Cc1ccc(NC2=NC(=O)/C(=C/c3cccc(O)c3)S2)c(Cl)c1`, the EC50 in [1] was 49 µM.
Same read-out and setting: to `O=c1[nH]c(-c2cccc([N+](=O)[O-])c2)nc2sc3c(c12)CCCC3` belongs 22 µM; to `CC(=O)c1ccc(NC(=S)NC(NC(=O)Cc2ccccc2)C(Cl)(Cl)Cl)cc1` (stereo not drawn), 79 µM.
Take `O=c1[nH]c(-c2cccc(O)c2)nc2sc3c(c12)CCCC3`: the Activity is listed as 7 in [2], 5 in the data set on Human respirovirus 3 [3], “Not Active” in data set [4] and under 2 in the data set with Human respirovirus 3 [10]. In addition, the result (in data set [5]; in data set [7]; in [8]; in the data set with Respirovirus muris; with Human respirovirus 3 [9]; in the data set on XMRV) was Active. Further, the outcome in the data set with HeLaS was inactive. Further, the Kd in data set [6] turned out to be 12 µM. In addition, the EC50 in data set [1] worked out at 22 µM.
For the molecule `CCOC(=O)C1=C(Nc2ccc(Cl)cc2)S/C(=C\c2cccc(O)c2)C1=O`, in data set [1], the EC50 was 49 µM.
Turning to `CCCCOC(=O)c1ccc(NC(=S)NC(NC(=O)CC)C(Cl)(Cl)Cl)cc1` (stereo not drawn), the EC50 in data set [1] was 90 µM.
On to `Cc1c(Cl)cccc1NC1=NC(=O)/C(=C/c2ccc([N+](=O)[O-])cc2)S1`, for which the EC50 in data set [1] is 50 µM.
Consider `Nc1ncnc2c1ncn2[C@@H]1O[C@H](COP(=O)(O)O[C@@H]2[C@H](O)[C@@H](COP(=O)(O)O[C@@H]3[C@H](O)[C@@H](COP(=O)(O)OP(=O)(O)OP(=O)(O)O)O[C@H]3n3cnc4c(N)ncnc43)O[C@H]2n2cnc3c(N)ncnc32)[C@@H](O)[C@H]1O`, for which the result in [11], in [8] and in data set [12] was Active.
Regarding `CCCCOC(=O)c1ccc(NC(=S)NC(NC(C)=O)C(Cl)(Cl)Cl)cc1` (stereo not drawn), the EC50 in data set [1] worked out at 99 µM.
As for `Nc1ncnc2c1ncn2[C@@H]1O[C@H](CO[P@](=O)(O)O[C@@H]2[C@H](O)[C@@H](CO[P@](=O)(O)O[C@@H]3[C@H](O)[C@@H](CO[P@](=O)(O)O[P@@](=O)(O)OP(=O)(O)O)O[C@H]3n3cnc4c(N)ncnc43)O[C@H]2n2cnc3c(N)ncnc32)[C@@H](O)[C@H]1O`, the Kd in data set [13] amounted to 0.04 nM; in data set [6], 0.00022 µM. In [1], the EC50 was 0.0005 µM.
Take `O=c1[nH]c(-c2ccc(O)cc2)nc2sc3c(c12)CCCC3`: in data set [1], the EC50 came out at 26 µM.
As for `CCOC(=O)C1=C(Nc2ccccc2)S/C(=C\c2cccc(O)c2)C1=O`, the figures for the Activity in [2] and in data set [4] were 7 and “Not Active”, respectively. Also, the outcome (in [5]; in data set [7]; in [11]; in data set [8]; in the data set with Respirovirus muris) was Active. Further, the result with HeLaS was inactive. Further, the Kd in data set [6] was determined as 18 µM. Moreover, in data set [1], the EC50 was determined as 26 µM.

What is called EC50 is the midpoint of the concentration-response curve. Broadly, the Kd is the equilibrium constant for the complex coming apart.
